Screens (PubChem)
Mdm2 MdmX PPI: inhibitors of human Mdm2-MdmX association, primary screen, cell-based, luminescence, split luciferase, SaOS-2, uHTS | hit rate 3% among 330,000 | Protein Mdm4 (Homo sapiens) + E3 ubiquitin-protein ligase Mdm2 (Homo sapiens), … | inhibition, % at 8 µM | AID 485346, 2010 | SaOS-2 split-luciferase Mdm2/MdmX complementation;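 active = inhibition of at least 50% at 8 µM in the primary screen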
Target sequence (O15151 whole entry, looked up): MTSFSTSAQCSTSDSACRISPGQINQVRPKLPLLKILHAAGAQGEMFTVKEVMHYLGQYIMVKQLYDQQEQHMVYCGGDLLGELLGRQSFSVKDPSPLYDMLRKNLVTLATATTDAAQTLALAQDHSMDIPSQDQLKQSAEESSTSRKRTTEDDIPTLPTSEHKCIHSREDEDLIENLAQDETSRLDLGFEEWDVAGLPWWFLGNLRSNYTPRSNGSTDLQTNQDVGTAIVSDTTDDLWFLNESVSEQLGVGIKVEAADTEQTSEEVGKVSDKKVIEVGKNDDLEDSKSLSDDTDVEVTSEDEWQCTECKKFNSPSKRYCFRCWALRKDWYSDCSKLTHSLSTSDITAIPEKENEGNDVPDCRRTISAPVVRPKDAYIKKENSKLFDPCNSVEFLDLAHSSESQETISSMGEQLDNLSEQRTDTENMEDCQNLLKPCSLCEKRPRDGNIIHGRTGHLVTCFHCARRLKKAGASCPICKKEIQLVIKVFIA
Target sequence (Q00987 whole entry, looked up): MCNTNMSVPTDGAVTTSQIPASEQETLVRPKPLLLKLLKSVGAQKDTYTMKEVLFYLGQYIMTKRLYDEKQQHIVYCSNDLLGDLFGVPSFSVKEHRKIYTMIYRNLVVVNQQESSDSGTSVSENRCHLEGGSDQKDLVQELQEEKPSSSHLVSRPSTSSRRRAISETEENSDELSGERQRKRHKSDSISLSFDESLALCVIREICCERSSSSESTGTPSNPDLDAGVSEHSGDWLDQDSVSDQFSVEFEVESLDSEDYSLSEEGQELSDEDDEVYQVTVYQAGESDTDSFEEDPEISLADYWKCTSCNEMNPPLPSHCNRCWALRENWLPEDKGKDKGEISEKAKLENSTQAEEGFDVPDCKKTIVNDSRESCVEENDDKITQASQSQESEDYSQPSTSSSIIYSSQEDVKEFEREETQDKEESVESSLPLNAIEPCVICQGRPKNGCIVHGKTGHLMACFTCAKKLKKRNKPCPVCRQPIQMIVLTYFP
UPR XBP1 act: activators of adaptive XBP1 UPR arm, primary screen, cell-based, CHO-XBP1 luciferase reporter, luminescence, uHTS; hit rate 0.33% among 330,000; activation, % at 20 µM; IRE1-XBP1 UPR activation; percent of tunicamycin response, DMSO as zero; AID 463104, 2010;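 active = versus positive control, 20 µM dose yields 30% or more activation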
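Material: CHO cell line with stable XBP1 luciferase reporter; schedule: 16-18 h cell attachment at 37 °C, then 6 h compound exposure; signal: glow luminescence from Steady-Glo reagent; medium: serum-containing F12 medium, 10% FBS; benchmarks: tunicamycin 10 µg/mL and vehicle-only wells; read-out: percent activation relative to tunicamycin reference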
UPR CHOP act: activators of apoptotic CHOP UPR arm, primary screen, cell-based, CHO-CHOP luciferase reporter, luminescence, uHTS; UPR activation; percent of tunicamycin response over DMSO baseline; activation, % at 10 µM; hit rate 0.34% among 330,000;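 active = at 10 µM dose, activation of 40% or more, normalized to positive control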
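Material: CHO-CHOP cells, stable luciferase reporter of PERK-eIF2a-CHOP signalling; quantity: 500 reporter cells seeded per well; buffer or medium: F12 medium containing 10% fetal bovine serum; compound: one dose, 10 µM in 0.5% DMSO; incubation: 6 h compound treatment, 37 °C; measured by: Steady-Glo luciferase luminescence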
CSC inhib: cancer stem cell viability inhibitors, primary screen, luminescence | cancer stem cell-like cells viability | inhibition, % at 7.5 µM | hit rate 1.1% among 300,000 | AID 2717, 2010; in the data active = inhibition above about 75%; tested in HMLE shEcad cells
Beta cell apopt: inhibitors of cytokine-induced beta cell apoptosis, primary screen, luminescence; INS-1E cytokine-induced death, ATP luminescence, 48 h; percent of positive-control rescue, neutral wells zero; protection from apoptosis, % (no concentration beside the values); hit rate 0.8% among 300,000;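 active = Every replicate reaches about 75%, or at least half do and their mean reaches it too, limit read from the data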;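 note: higher means more ATP so stronger rescue from cytokine killing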
SKKanGAS inh: S. pyogenes SKKanGAS growth inhibitors in kanamycin, primary screen, streptokinase expression inhibitor project, SKKanGAS strain, BacTiter-Glo luminescence; inhibition, % at 7.5 µM; 6 h; hit rate 1.3% among 300,000; AID 1662, 2009;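 active = mean replicate score, as percent of positive control median, at least 50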;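 note: strain carries kanamycin resistance gene driven by streptokinase promoter and grows in 40 µg/ml kanamycin; loss of luminescence reflects streptokinase promoter inhibition or plain growth inhibition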
Mdm2-MdmX conf: Mdm2-MdmX complex disruptors, retested hits, confirmation, luminescence, single concentration | shares compounds with Mdm2 MdmX PPI | AID 489028, 2010 | Mdm2-MdmX binding, luminescent assay | hit rate 55% among 10,000 | inhibition, % at 8 µM; in the data active = inhibition above about 40%
Full FLuc ctr: full-length luciferase signal inhibition, confirmation, counter-screen for Mdm2/MdmX interaction inhibitor project, cell-based, single concentration, SaOS-2; SaOS-2 full-length luciferase counterscreen, luminescence; shares compounds with Mdm2 MdmX PPI; inhibition, % at 8 µM; hit rate 77% among 6,200; AID 504607, 2011;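 active = mean inhibition at 8 µM reaching about 37%, which flags the compound as non-specific, limit read from the data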;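 note: p53-null SaOS-2 cells with luciferase driven by a doxycycline-inducible promoter; compound on cells about two nights before reading with doxycycline added after day one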
Large screens that a line does not name were inactive (follow-up assays come after a bar, where shown). A selection: hits, their analogues and other compounds. The true share with any hit is near 4.8%.

O=C(NCc1ccccn1)c1ccc(OC2CCN(Cc3ccc(CO)o3)CC2)cc1	none
CCCN1CCC(NCc2cn(C)nc2-c2ccc(Oc3ccccc3)cc2)CC1	Mdm2 MdmX PPI 64.7 | Mdm2-MdmX conf 64.8 | Full FLuc ctr 56.5
O=C(Nc1cccc([N+](=O)[O-])c1)Nc1ccc2c(c1)CCC2	Mdm2 MdmX PPI 72.1 | Mdm2-MdmX conf inactive
O=C(COc1ccccc1[N+](=O)[O-])Nc1ccc(NC(=O)c2cc3ccccc3o2)cc1	Mdm2 MdmX PPI 54 | Mdm2-MdmX conf inactive | Full FLuc ctr 71
Cc1c(S(=O)(=O)NC2CCCCCC2)c(=O)n(C)c(=O)n1C	none (no result: Beta cell apopt)
O=C(CCC1CCCN(Cc2cccc(Cl)c2)C1)NCc1ccccc1F (stereo unspecified)	none
Cc1cc2c(cc1C)CSC(c1c(O)ccc3ccccc13)SC2	Mdm2 MdmX PPI 75, CSC inhib 112, SKKanGAS inh 94 | Mdm2-MdmX conf inactive | Full FLuc ctr 57
O=C(Nc1ccc(CN2CCOCC2)cc1)c1cccc(-c2cc3ccccc3oc2=O)c1	none
CC(C(=O)Nc1ccc(Br)cc1)N(C)CC(=O)NCc1ccco1 (stereo unspecified)	none (no result: Mdm2 MdmX PPI, UPR XBP1 act, UPR CHOP act, SKKanGAS inh)
C/C(=N/NC(=O)c1sc(=S)n(C)c1C)c1ccccc1	Mdm2 MdmX PPI 53 | Mdm2-MdmX conf inactive
CC(=O)NC1C(=O)N(Cc2ccccc2)c2ccc(Br)cc21 (stereo unspecified)	Mdm2 MdmX PPI 75.0 | Mdm2-MdmX conf 42.0 | Full FLuc ctr 48.9
COc1ccc(OC)c(NC(=O)C2CCC(CNc3c(N4CCC(C)CC4)c(=O)c3=O)CC2)c1 (stereo unspecified)	Mdm2 MdmX PPI 51.7 (no result: Beta cell apopt) | Mdm2-MdmX conf inactive
CC(C)N=C(N)N=C(N)Nc1ccc(Cl)cc1	none (no result: CSC inhib, Beta cell apopt, SKKanGAS inh)
CCN(CC)c1ccc(S(=O)(=O)N2CCOCC2)cc1NC(=O)Nc1ccccc1	none (no result: CSC inhib, SKKanGAS inh)
Cc1ccc(NCc2nc3ccccc3n2CCOc2ccccc2)cc1	none
O=C(O)c1ccc(S(=O)(=O)N(CCc2ccccc2)Cc2ccc(Cl)cc2)cc1	none
O=C(NCc1cccc(C(F)(F)F)c1)C1CCCN(c2cnccn2)C1 (stereo unspecified)	none
O=S1(=O)CCOC(CO)CN1Cc1ccc(Cl)c(Cl)c1 (stereo unspecified)	none (no result: CSC inhib, Beta cell apopt, SKKanGAS inh)
CCc1ccc(C(=O)COC(=O)c2cc([N+](=O)[O-])ccc2N2CCOCC2)cc1	none
COc1ccc(OC)c(NC(=O)c2cccc(NC(=O)c3ccccc3)c2)c1	none (no result: Beta cell apopt)
COc1cc(OC)c2c(-c3ccccc3)cc(=O)oc2c1C(CCN1CCOCC1)c1ccc2c(c1)OCO2 (stereo unspecified)	none (no result: CSC inhib, Beta cell apopt, SKKanGAS inh)
O=C(N/N=C/c1cc(Br)c(Br)s1)c1ccncc1	Mdm2 MdmX PPI 51, Beta cell apopt 85 | Mdm2-MdmX conf inactive
CCc1ccc(NC(=O)CSc2nc3ccccc3c(=O)n2CCCC(=O)N2CCCC2)cc1	Mdm2 MdmX PPI 52 (no result: Beta cell apopt) | Mdm2-MdmX conf 49 | Full FLuc ctr 42
N#CC1=C(SCC(=O)NC2CC2)NC(=O)C(C#N)C12CCCCC2 (stereo unspecified)	none
CCOc1cccc(C(=O)Nc2cccc(-c3nnc(-c4ccccc4)o3)c2)c1	Mdm2 MdmX PPI 51 (no result: CSC inhib, Beta cell apopt) | Mdm2-MdmX conf inactive
CCN(Cc1ccc2c(c1)OCCO2)C(=O)CN1C(=O)NC2(CCCCC2)C1=O	none (no result: CSC inhib, SKKanGAS inh)
CC(C)C(NC(=O)c1c(F)cccc1F)C(=O)NCc1ccc(S(=O)(=O)N2CCOCC2)cc1 (stereo unspecified)	none (no result: CSC inhib, SKKanGAS inh)
COc1ccccc1N1CC(C)(C)C(=O)N(C(=O)c2ccc(C)cc2)C1=S	none
CC(C)Cc1nc2oc3c(NCC4CCCO4)ncnc3c2c2c1CCC2 (stereo unspecified)	Mdm2 MdmX PPI 53 (no result: Beta cell apopt) | Mdm2-MdmX conf 55 | Full FLuc ctr 75
O=C(N/N=C/c1cc(Br)cc(Br)c1O)c1cccc(S(=O)(=O)N2CCOCC2)c1	Mdm2 MdmX PPI 59, SKKanGAS inh 107 | Mdm2-MdmX conf 60 | Full FLuc ctr inactive
COc1cc(NC(=O)c2cc3ccccc3cc2OC)ccc1NC(=O)c1cccs1	Mdm2 MdmX PPI 58.0 | Mdm2-MdmX conf 57.4 | Full FLuc ctr 90.4
COC(=O)C1=C(CN2CCc3ccccc32)NC(=O)NC1c1cc(C)ccc1C (stereo unspecified)	none
COc1ccc(-n2c(C)cc(C(=O)Cn3nnc4ccccc4c3=O)c2C)cc1	none
CC(=O)Nc1nc(-c2ccc3c(c2)CC(C)N3C(=O)C2CC2)c(C)s1 (stereo unspecified)	Mdm2 MdmX PPI 85 | Mdm2-MdmX conf 85 | Full FLuc ctr 54
COc1ccccc1NC(=O)Nc1nc(CC(=O)N2CCN(c3ccc(F)cc3)CC2)cs1	Mdm2 MdmX PPI 70 (no result: Beta cell apopt) | Mdm2-MdmX conf 40 | Full FLuc ctr 83
COc1cc(OC)c2cc(C(=O)N/N=C/c3cccc(OC)c3O)[nH]c2c1	Mdm2 MdmX PPI 69, CSC inhib 125, Beta cell apopt 97 | Mdm2-MdmX conf 62 | Full FLuc ctr inactive
Cc1c(C(=O)NCCCN2CCCCC2)oc2ccc3c(c12)C(O)CC1(CCCCC1)O3 (stereo unspecified)	Mdm2 MdmX PPI 76.3 | Mdm2-MdmX conf inactive | Full FLuc ctr 55.2
COc1ccc(-c2nc(N/N=C(\C)c3ccc(O)cc3)c3ccccc3n2)cc1	Mdm2 MdmX PPI 86 | Mdm2-MdmX conf inactive
COc1cc(C(CCN2CCCC2)c2c(OC)cc(OC)c3c(-c4ccccc4)cc(=O)oc23)cc(OC)c1OC (stereo unspecified)	Mdm2 MdmX PPI 78 | Mdm2-MdmX conf inactive
C=CC(=O)Nc1cccc(Oc2ncnc3[nH]cc(-c4cnc5ccccc5c4)c23)c1	Mdm2 MdmX PPI 92.7 (no result: CSC inhib, SKKanGAS inh) | Mdm2-MdmX conf 78.8 | Full FLuc ctr 58.7
COc1ccc2c(c1)O[C@@H](c1cccc(C(F)(F)F)c1)[C@H](OC(=O)Nc1ccc(OC(F)F)cc1)C2=O	none (no result: SKKanGAS inh)
CCN(CC)c1ccc(NC(=O)c2ccc3c(c2)OCO3)c(C)c1	none
COc1cc(C(=O)O/N=C(\N)Cc2ccc([N+](=O)[O-])cc2)cc(OC)c1OC	Mdm2 MdmX PPI 85 | Mdm2-MdmX conf 70 | Full FLuc ctr 70
COc1ccc(-c2csc(N(CCCN(C)C)C(=O)c3ccc(C(C)(C)C)cc3)n2)cc1	Mdm2 MdmX PPI 54 | Mdm2-MdmX conf inactive
CCOc1ccc(C(=O)O/N=C(\N)c2ccc([N+](=O)[O-])cc2)cc1OCC	Mdm2 MdmX PPI 60 (no result: CSC inhib, Beta cell apopt) | Mdm2-MdmX conf 52 | Full FLuc ctr 125
Cc1ccc(-c2nc(N)c3c(-c4ccc(C)cc4)nn(C(C)(C)C)c3n2)cc1	none
